Reference: ChEMBL document CHEMBL4033712, “Synthesis and biological evaluation of new C-12(α/β)-(N-) sulfamoyl-phenylamino-14-deoxy-andrographolide derivatives as potent anti-cancer agents” (Bioorg Med Chem Lett, 2017)

What was measured:
Type in all cases: functional
CCRF-CEM = test: Anticancer activity against human CCRF-CEM cells assessed as cell growth at 10 uM after 48 hrs by sulforhodamine B assay relative to control; conditions: read-out: Activity
Procedure, shortened: (§1)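 Single-dose NCI-60 panel screen: compound added at 10 µM and the culture incubated 48 h. The end point was read by protein staining with sulforhodamine B. The value is percent growth of treated cells relative to untreated control cells, reported as a mean graph across the panel.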

MOLT-4 = test: Anticancer activity against human MOLT4 cells assessed as cell growth at 10 uM after 48 hrs by sulforhodamine B assay relative to control; conditions: MOLT-4, 48 h, read-out: Activity; procedure, shortened: as §1
SR = test: Anticancer activity against human SR cells assessed as cell growth at 10 uM after 48 hrs by sulforhodamine B assay relative to control; conditions: read-out: Activity
Procedure, shortened: (§2)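 NCI-60 single-dose screen: compound added at 10 µM, cultures incubated 48 h. End point by sulforhodamine B protein-binding dye. Value reported as percent growth of treated cells relative to untreated control cells.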

HOP-62 = test: Anticancer activity against human HOP62 cells assessed as cell growth at 10 uM after 48 hrs by sulforhodamine B assay relative to control; conditions: HOP-62, 48 h, read-out: Activity; procedure, shortened: as §1
NCI-H226 = test: Anticancer activity against human NCI-H226 cells assessed as cell growth at 10 uM after 48 hrs by sulforhodamine B assay relative to control; conditions: NCI-H226, 48 h, read-out: Activity; procedure, shortened: as §1
NCI-H23 = test: Anticancer activity against human NCI-H23 cells assessed as cell growth at 10 uM after 48 hrs by sulforhodamine B assay relative to control; conditions: NCI-H23, 48 h, read-out: Activity; procedure, shortened: as §1
NCI-H460 = test: Anticancer activity against human NCI-H460 cells assessed as cell growth at 10 uM after 48 hrs by sulforhodamine B assay relative to control; conditions: NCI-H460, 48 h, read-out: Activity; procedure, shortened: as §1
COLO 205 = test: Anticancer activity against human COLO205 cells assessed as cell growth at 10 uM after 48 hrs by sulforhodamine B assay relative to control; conditions: COLO 205, 48 h, read-out: Activity; procedure, shortened: as §1
HCC 2998 = test: Anticancer activity against human HCC2998 cells assessed as cell growth at 10 uM after 48 hrs by sulforhodamine B assay relative to control; conditions: HCC 2998, 48 h, read-out: Activity; procedure, shortened: as §1
HCT-15 = test: Anticancer activity against human HCT15 cells assessed as cell growth at 10 uM after 48 hrs by sulforhodamine B assay relative to control; conditions: HCT-15, 48 h, read-out: Activity; procedure, shortened: as §1
HT-29 = test: Anticancer activity against human HT-29 cells assessed as cell growth at 10 uM after 48 hrs by sulforhodamine B assay relative to control; conditions: HT-29, 48 h, read-out: Activity; procedure, shortened: as §1
SW-620 = test: Anticancer activity against human SW620 cells assessed as cell growth at 10 uM after 48 hrs by sulforhodamine B assay relative to control; conditions: SW-620, 48 h, read-out: Activity; procedure, shortened: as §2
SF-295 = test: Anticancer activity against human SF295 cells assessed as cell growth at 10 uM after 48 hrs by sulforhodamine B assay relative to control; conditions: SF-295, 48 h, read-out: Activity; procedure, shortened: as §1
MDA-MB-435 = test: Anticancer activity against human MDA-MB-435 cells assessed as cell growth at 10 uM after 48 hrs by sulforhodamine B assay relative to control; conditions: MDA-MB-435, 48 h, read-out: Activity; procedure, shortened: as §1
SK-MEL-28 = test: Anticancer activity against human SK-MEL-28 cells assessed as cell growth at 10 uM after 48 hrs by sulforhodamine B assay relative to control; conditions: SK-MEL-28, 48 h, read-out: Activity; procedure, shortened: as §1
SK-MEL-5 = test: Anticancer activity against human SK-MEL-5 cells assessed as cell growth at 10 uM after 48 hrs by sulforhodamine B assay relative to control; conditions: SK-MEL-5, 48 h, read-out: Activity; procedure, shortened: as §1
UACC-62 = test: Anticancer activity against human UACC62 cells assessed as cell growth at 10 uM after 48 hrs by sulforhodamine B assay relative to control; conditions: UACC-62, 48 h, read-out: Activity; procedure, shortened: as §2
IGROV-1 = test: Anticancer activity against human IGROV1 cells assessed as cell growth at 10 uM after 48 hrs by sulforhodamine B assay relative to control; conditions: IGROV-1, 48 h, read-out: Activity; procedure, shortened: as §1
OVCAR-3 = test: Anticancer activity against human OVCAR3 cells assessed as cell growth at 10 uM after 48 hrs by sulforhodamine B assay relative to control; conditions: OVCAR-3, 48 h, read-out: Activity; procedure, shortened: as §1
OVCAR-8 = test: Anticancer activity against human OVCAR8 cells assessed as cell growth at 10 uM after 48 hrs by sulforhodamine B assay relative to control; conditions: OVCAR-8, 48 h, read-out: Activity; procedure, shortened: as §1
SK-OV-3 = test: Anticancer activity against human SKOV3 cells assessed as cell growth at 10 uM after 48 hrs by sulforhodamine B assay relative to control; conditions: SK-OV-3, 48 h, read-out: Activity; procedure, shortened: as §1
786-0 = test: Anticancer activity against human 786-0 cells assessed as cell growth at 10 uM after 48 hrs by sulforhodamine B assay relative to control; conditions: 786-0, 48 h, read-out: Activity; procedure, shortened: as §1
CAKI-1 = test: Anticancer activity against human Caki1 cells assessed as cell growth at 10 uM after 48 hrs by sulforhodamine B assay relative to control; conditions: CAKI-1, 48 h, read-out: Activity; procedure, shortened: as §1
SN12C = test: Anticancer activity against human SN12C cells assessed as cell growth at 10 uM after 48 hrs by sulforhodamine B assay relative to control; conditions: read-out: Activity; procedure, shortened: as §1
TK-10 = test: Anticancer activity against human TK10 cells assessed as cell growth at 10 uM after 48 hrs by sulforhodamine B assay relative to control; conditions: TK-10, 48 h, read-out: Activity; procedure, shortened: as §2
UO-31 = test: Anticancer activity against human UO31 cells assessed as cell growth at 10 uM after 48 hrs by sulforhodamine B assay relative to control; conditions: UO-31, 48 h, read-out: Activity; procedure, shortened: as §2
PC-3 = test: Anticancer activity against human PC3 cells assessed as cell growth at 10 uM after 48 hrs by sulforhodamine B assay relative to control; conditions: PC-3, 48 h, read-out: Activity; procedure, shortened: as §1
MCF7 = test: Anticancer activity against human MCF7 cells assessed as cell growth at 10 uM after 48 hrs by sulforhodamine B assay relative to control; conditions: MCF7, 48 h, read-out: Activity; procedure, shortened: as §1
MDA-MB-231 = test: Anticancer activity against human MDA-MB-231 cells assessed as cell growth at 10 uM after 48 hrs by sulforhodamine B assay relative to control; conditions: MDA-MB-231, 48 h, read-out: Activity; procedure, shortened: as §1
Hs-578T = test: Anticancer activity against human Hs 578T cells assessed as cell growth at 10 uM after 48 hrs by sulforhodamine B assay relative to control; conditions: read-out: Activity; procedure, shortened: as §1
BT-549 = test: Anticancer activity against human BT549 cells assessed as cell growth at 10 uM after 48 hrs by sulforhodamine B assay relative to control; conditions: BT-549, 48 h, read-out: Activity; procedure, shortened: as §1
T47D = test: Anticancer activity against human T47D cells assessed as cell growth at 10 uM after 48 hrs by sulforhodamine B assay relative to control; conditions: read-out: Activity; procedure, shortened: as §2

Compound	growth at 10 µM (CCRF-CEM)	growth at 10 µM (MOLT-4)	growth at 10 µM (SR)	growth at 10 µM (HOP-62)	growth at 10 µM (NCI-H226)	growth at 10 µM (NCI-H23)	growth at 10 µM (NCI-H460)	growth at 10 µM (COLO 205)	growth at 10 µM (HCC 2998)	growth at 10 µM (HCT-15)	growth at 10 µM (HT-29)	growth at 10 µM (SW-620)	growth at 10 µM (SF-295)	growth at 10 µM (MDA-MB-435)	growth at 10 µM (SK-MEL-28)	growth at 10 µM (SK-MEL-5)	growth at 10 µM (UACC-62)	growth at 10 µM (IGROV-1)	growth at 10 µM (OVCAR-3)	growth at 10 µM (OVCAR-8)	other results
C=C1CC[C@@H]2[C@](C)(COC(C)=O)[C@H](OC(C)=O)CC[C@@]2(C)[C@H]1CC(Nc1ccc(S(=O)(=O)Nc2ncccn2)cc1)C1=CCOC1=O (some centres undefined)	-26.2%	-8.69%	-4.43%	126%	-16.6%	29.6%	18.1%	-12.1%	32%	-51.4%	-48.6%	-70%	68%	-14.8%	-17.7%	24.1%	3.93%	7.21%	-80.6%	3.81%	growth at 10 µM (SK-OV-3): 84.7%; growth at 10 µM (786-0): -10.1%; growth at 10 µM (CAKI-1): 50.2%; growth at 10 µM (SN12C): 7.64%; growth at 10 µM (TK-10): 35.1%; growth at 10 µM (UO-31): -17.9%; growth at 10 µM (PC-3): 15.1%; growth at 10 µM (MCF7): -19.6%; growth at 10 µM (MDA-MB-231): -1.01%; growth at 10 µM (Hs-578T): 51.2%; growth at 10 µM (BT-549): -32%; growth at 10 µM (T47D): 42.3%
C=C1CC[C@@H]2[C@](C)(COC(C)=O)[C@H](OC(C)=O)CC[C@@]2(C)[C@H]1CC(Nc1ccc(S(=O)(=O)Nc2nccs2)cc1)C1=CCOC1=O (some centres undefined)	-27.7%	-4.45%	-5.84%	120%	-14%	38.1%	29.5%	-24.6%	54.2%	-39.2%	-42.7%	-72.7%	73%	-8.31%	-16.3%	31.4%	21.2%	12.6%	-70.2%	4.39%	growth at 10 µM (SK-OV-3): 79.9%; growth at 10 µM (786-0): 6.27%; growth at 10 µM (CAKI-1): 55.9%; growth at 10 µM (SN12C): 15.6%; growth at 10 µM (TK-10): 55%; growth at 10 µM (UO-31): 13.5%; growth at 10 µM (PC-3): 21.8%; growth at 10 µM (MCF7): -21.3%; growth at 10 µM (MDA-MB-231): 5.69%; growth at 10 µM (Hs-578T): 51.9%; growth at 10 µM (BT-549): -23.5%; growth at 10 µM (T47D): 34.6%
